Laboratory results: PMC4577306 (Biochimica et biophysica acta, 2015)
No end group written: not given here.

Columns and labels:
human RIIα = human RIIα (Homo sapiens, UniProt P13861); assay: SPR kinetics of RIIα on immobilized neurochondrin peptides; assay type: binding; settings: for kon: read-out: ka (apparent association rate constant)
Procedure, shortened: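 Human RIIα purified by cAMP affinity chromatography. Test peptides dissolved in DMSO, amine-coupled to CM5 chips after 10 min NHS/EDC activation to about 1 RU, then blocked with 1 M ethanolamine-HCl pH 8.5, at 5 μL/min and 25 °C. Activated/deactivated reference flow cell. Running buffer 100 mM Tris, 150 mM NaCl, 0.005% Tween 20, pH 7.4, 25 °C. Surfaces regenerated with SDS, 4 M guanidinium-HCl and 1 M NaCl buffer.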

[1] = target: neurochondrin peptide I (human); assay: SPR
[2] = target: neurochondrin peptide II (human); assay: SPR

Sequence of human RIIα (P13861 whole entry): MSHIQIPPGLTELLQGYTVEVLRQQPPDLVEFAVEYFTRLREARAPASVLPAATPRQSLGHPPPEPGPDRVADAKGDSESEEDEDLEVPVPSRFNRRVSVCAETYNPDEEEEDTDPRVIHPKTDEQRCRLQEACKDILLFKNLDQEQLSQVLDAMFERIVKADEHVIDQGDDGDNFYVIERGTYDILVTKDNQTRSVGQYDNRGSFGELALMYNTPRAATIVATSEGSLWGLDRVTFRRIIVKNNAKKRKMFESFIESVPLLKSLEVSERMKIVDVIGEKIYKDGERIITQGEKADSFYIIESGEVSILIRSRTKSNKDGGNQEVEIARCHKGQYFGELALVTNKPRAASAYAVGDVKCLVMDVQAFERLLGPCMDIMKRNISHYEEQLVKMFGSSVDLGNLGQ

Substance: KLSSWQRNPALKLAARLAHA-NH2 [peptide II]
- Kd (human RIIα): 9.6 ± 4.8 nM
- kon (human RIIα): 110000 ± 5e+09 M⁻¹ s⁻¹

Substance: YAGDIDAKTRRRIFDAVGFTF-NH2 [peptide I]
- Kd (human RIIα): 9.3 ± 3.1 nM
- kon (human RIIα): 120000 ± 1e+09 M⁻¹ s⁻¹

Substance: human RIIα subunit of cAMP-dependent protein kinase (PKA) (from UniProt P13861 1-404) (natural protein)
- Kd [1]: 9.3 nM
- Kd [2]: 9.6 nM
